Here are results for ten compounds from ChEMBL document CHEMBL4765302, “Design, synthesis and biological evaluation of novel histone deacetylase1/2 (HDAC1/2) and cyclin-dependent Kinase2 (CDK2) dual inhibitors against malignant cancer” (Eur J Med Chem, 2020).

By inhibition is commonly meant the drop in the measured response relative to a control, in per cent. One may read the IC50 as the concentration that gives 50% inhibition.

For experiment [1], the system named is HepG2. The experiment can be described thus: Antiproliferative activity against human HepG2 cells assessed as reduction in cell growth at 2 uM incubated for 72 hrs by CCK-8 assay relative to control. The experiment is classed as functional. On the technique in general: Formazan colour is commonly taken as a measure of viable cells.
The test system of experiment [2] is NCI-H460. The experiment can be described thus: Antiproliferative activity against human H460 cells assessed as reduction in cell growth at 8 uM incubated for 72 hrs by CCK-8 assay relative to control. The experiment is classed as functional.
The test system of experiment [3] is HCT-116. The experiment can be described thus: Antiproliferative activity against human HCT-116 cells assessed as reduction in cell growth incubated for 72 hrs by CCK-8 assay. Format: functional, cell-based. As to conditions: HCT-116, 72 h. In short, it runs like this: (§1)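 IC50 by CCK-8 assay across five solid-tumour lines (HCT116, HepG2, H460, HeLa, A375). Run only for compounds chosen after the single-concentration screen, with CS055 and roscovitine as references.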

The test system of the next experiment is HeLa. As to the kind of experiment: Antiproliferative activity against human HeLa cells assessed as reduction in cell growth incubated for 72 hrs by CCK-8 assay. The experiment is classed as functional, cell-based. In short, it runs like this: as §1
For experiment [4], the system named is HCT-116. The experiment can be described thus: Antiproliferative activity against human HCT-116 cells assessed as reduction in cell growth at 8 uM incubated for 72 hrs by CCK-8 assay relative to control. Format: functional.
In experiment [5] the test system is NCI-H460. As to the kind of experiment: Antiproliferative activity against human NCI-H460 cells assessed as reduction in cell growth incubated for 72 hrs by CCK-8 assay. The experiment is classed as functional, cell-based. The note with it: NCI-H460, 72 h. In short, it runs like this:
as §1

Experiment [6] relates to HCT-116. As to the kind of experiment: Antiproliferative activity against human HCT-116 cells assessed as reduction in cell growth at 2 uM incubated for 72 hrs by CCK-8 assay relative to control. The experiment is classed as functional.
A further experiment has as its system A-375. The experiment can be described thus: Antiproliferative activity against human A-375 cells assessed as reduction in cell growth incubated for 72 hrs by CCK-8 assay. The experiment is classed as functional, cell-based. The note with it: A-375, 72 h. In a few lines:
as §1

The target of the next experiment is Histone deacetylase 1 (Homo sapiens, UniProt Q13547). The experiment can be described thus: Inhibition of recombinant human HDAC1 at 10 uM using SIRT1 as substrate incubated for 10 mins followed by substrate addition and measured after 30 mins by fluorescence based assay relative to control. The note with it: time 40.0 min. In short, it runs like this: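 Enzyme inhibition of HDAC1 measured at a single concentration of 10 µM, tested alongside the cell-growth screen.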
Chain of Histone deacetylase 1 (Q13547 whole entry): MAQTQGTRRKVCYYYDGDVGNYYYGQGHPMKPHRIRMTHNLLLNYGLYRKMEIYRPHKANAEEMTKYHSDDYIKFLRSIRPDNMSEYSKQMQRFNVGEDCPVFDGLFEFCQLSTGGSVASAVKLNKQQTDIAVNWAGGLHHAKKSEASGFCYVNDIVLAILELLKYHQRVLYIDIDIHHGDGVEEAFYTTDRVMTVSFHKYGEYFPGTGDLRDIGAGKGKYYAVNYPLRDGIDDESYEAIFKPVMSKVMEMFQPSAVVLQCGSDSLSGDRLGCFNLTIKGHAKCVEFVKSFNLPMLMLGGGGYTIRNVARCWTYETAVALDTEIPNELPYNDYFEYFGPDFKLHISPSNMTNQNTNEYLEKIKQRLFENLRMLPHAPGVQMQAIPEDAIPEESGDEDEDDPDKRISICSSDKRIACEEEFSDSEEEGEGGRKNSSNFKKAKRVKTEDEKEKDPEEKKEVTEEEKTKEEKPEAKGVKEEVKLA

Experiment [7] relates to HepG2. The experiment can be described thus: Antiproliferative activity against human HepG2 cells assessed as reduction in cell growth at 8 uM incubated for 72 hrs by CCK-8 assay relative to control. The experiment is classed as functional.
Experiment [8] deals with NCI-H460. As to the kind of experiment: Antiproliferative activity against human H460 cells assessed as reduction in cell growth at 2 uM incubated for 72 hrs by CCK-8 assay relative to control. Format: functional.
The test system of experiment [9] is HepG2. As to the kind of experiment: Antiproliferative activity against human HepG2 cells assessed as reduction in cell growth incubated for 72 hrs by CCK-8 assay. Format: functional, cell-based. As to conditions: HepG2, 72 h. In short, it runs like this:
as §1

On to `Nc1ccccc1NC(=O)c1ccc(Cn2cnc3c(Nc4ccc(-c5ccccn5)cc4)nc(Cl)nc32)cc1`, for which the values for the inhibition at 2 µM in the experiment with HepG2 [1], with HCT-116 [6] and in the experiment on NCI-H460 [8] were 11.5%, 69.5% and 18.1%, respectively. Besides, the inhibition at 8 µM stood at 30.8% in the experiment with NCI-H460 [2], 73.7% in the experiment with HCT-116 [4] and 41.2% in the experiment with HepG2 [7]. Further, the IC50 in the experiment with HCT-116 [3] is 1.25 µM; in the experiment with HeLa, greater than 20 µM; in the experiment with NCI-H460 [5], 18.4 µM; in the experiment with A-375, 18.5 µM; in the experiment on HepG2 [9], 30.1 µM. Further, the inhibition on Histone deacetylase 1 was 43.9%.

Consider `CCCCn1cnc2c(Nc3cccc(Cl)c3)nc(NCCOCc3ccc(/C=C/C(=O)Nc4ccccc4N)cc3)nc21`, for which the inhibition at 2 µM in the experiment with HepG2 [1] was 20.4%; in the experiment on HCT-116 [6], 4.76%; in the experiment with NCI-H460 [8], 25.7%. Besides, the inhibition at 8 µM amounted to 51.1% in the experiment on NCI-H460 [2], 10.8% with HCT-116 [4] and 30.4% with HepG2 [7]. Also, at Histone deacetylase 1, the inhibition was 24.6%.

As to `CCC(C)n1cnc2c(NCc3ccc(C(=O)Nc4ccccc4N)cc3)nc(Cl)nc21` (stereo not given), the inhibition at 2 µM in the experiment on HepG2 [1] is 45%; in the experiment with HCT-116 [6], 74.6%; in the experiment with NCI-H460 [8], 47.3%. In addition, the inhibition at 8 µM with NCI-H460 [2] stood at 67.7%; in the experiment with HCT-116 [4] it was 75.1%; with HepG2 [7] it was 65%. Besides, the IC50 was found to be 0.72 µM with HCT-116 [3]; 3.03 µM in the experiment with HeLa; 4.94 µM in the experiment with NCI-H460 [5]; 2.88 µM in the experiment on A-375; 2.99 µM in the experiment on HepG2 [9]. The inhibition at Histone deacetylase 1 worked out at 94.7%.

Regarding `CCCCn1cnc2c(NCc3ccc(C(=O)Nc4ccccc4N)cc3)nc(Cl)nc21`, the inhibition at 2 µM is 6.8% in the experiment with HepG2 [1], 4.89% with HCT-116 [6] and 19.7% in the experiment with NCI-H460 [8]. Also, the results for the inhibition at 8 µM in the experiment with NCI-H460 [2], in the experiment on HCT-116 [4] and in the experiment with HepG2 [7] were 23.7%, 40.9% and 19.6%, respectively. Besides, the inhibition at Histone deacetylase 1 is 9.56%.

For `Cc1ccc(Nc2nc(Cl)nc3c2ncn3Cc2ccc(/C=C/C(=O)Nc3ccccc3N)cc2)cc1`, the inhibition at 2 µM was 33.6% in the experiment on HepG2 [1], 0.27% in the experiment with HCT-116 [6] and 31.3% in the experiment on NCI-H460 [8]. For the same compound, the values for the inhibition at 8 µM in the experiment on NCI-H460 [2], in the experiment with HCT-116 [4] and in the experiment on HepG2 [7] were 51.3%, 15% and 43%, respectively. On Histone deacetylase 1, the inhibition stood at 41.8%.

As for `COC(CCn1cnc2c(NCc3ccc(C(=O)Nc4ccccc4N)cc3)nc(Cl)nc21)OC`, the inhibition at 2 µM is 8.52% in the experiment on HepG2 [1], 6.39% in the experiment on HCT-116 [6] and 43.7% in the experiment with NCI-H460 [8]. In addition, the inhibition at 8 µM stood at 51.2% with NCI-H460 [2], 11.9% in the experiment on HCT-116 [4] and 34.2% with HepG2 [7]. Also, on Histone deacetylase 1, the inhibition is 29.5%.

For the compound `Nc1ccccc1NC(=O)c1ccc(CNc2nc(Cl)nc3c2ncn3Cc2ccccc2)cc1`, the inhibition at 2 µM in the experiment on HepG2 [1] stood at 5.01%; in the experiment with HCT-116 [6] it was 7.7%; with NCI-H460 [8], 43.8%. The values for the inhibition at 8 µM with NCI-H460 [2], in the experiment on HCT-116 [4] and in the experiment on HepG2 [7] were 46.4%, 11.4% and 5.32%, respectively. The inhibition on Histone deacetylase 1 stood at 27.6%.

As to `CN1CCN(c2nc(Cl)nc3c2ncn3Cc2ccc(C(=O)Nc3ccccc3N)cc2)CC1`, the values for the inhibition at 2 µM in the experiment with HepG2 [1], with HCT-116 [6] and in the experiment on NCI-H460 [8] were 60.4%, 71.6% and 13.4%, respectively. In addition, the inhibition at 8 µM with NCI-H460 [2] came to 55%; in the experiment on HCT-116 [4], 72.8%; in the experiment with HepG2 [7], 75%. For the same compound, the IC50 in the experiment with HCT-116 [3] was 0.31 µM; in the experiment on HeLa, 1.17 µM; in the experiment with NCI-H460 [5], 6.16 µM; in the experiment on A-375 it was 1.6 µM; in the experiment with HepG2 [9], 2.01 µM. Further, on Histone deacetylase 1, the inhibition stood at 80.5%.

Turning to `Nc1ccccc1NC(=O)/C=C/c1ccc(Cn2cnc3c(NCc4ccccc4)nc(Cl)nc32)cc1`, the inhibition at 2 µM was determined as 11.5% in the experiment with HepG2 [1], 2.85% with HCT-116 [6] and 4.62% in the experiment on NCI-H460 [8]. Also, the inhibition at 8 µM in the experiment with NCI-H460 [2] turned out to be 49.1%; in the experiment with HCT-116 [4] it was 17.4%; in the experiment on HepG2 [7] it was 37.7%. On Histone deacetylase 1, the inhibition was determined as 22.5%.

For `Nc1ccccc1NC(=O)c1ccc(Cn2cnc3c(Nc4cccc(Cl)c4)nc(Cl)nc32)cc1`, the values for the inhibition at 2 µM in the experiment with HepG2 [1], in the experiment with HCT-116 [6] and in the experiment with NCI-H460 [8] were 29.9%, 56.2% and 10.3%, respectively. Also, the values for the inhibition at 8 µM in the experiment with NCI-H460 [2], in the experiment on HCT-116 [4] and in the experiment on HepG2 [7] were 67%, 78.4% and 66.7%, respectively. In addition, the IC50 with HCT-116 [3] stood at 2.34 µM; in the experiment with HeLa it was 11.3 µM; with NCI-H460 [5], 6.58 µM; with A-375, 6.08 µM; with HepG2 [9], 9.8 µM. Moreover, the inhibition at Histone deacetylase 1 was determined as 61.3%.
